The list is not random: actives were taken first. Their share in the collection is about 2.6%.
NadD block: blocks S. aureus nicotinate mononucleotide adenylyltransferase; 360,000 compounds, 0.78% hits; AID 602399; inhibition, % at 20 µM; purified NadD enzyme, colorimetric absorbance read-out; in the data active = inhibition above about 26%
rCAG binder: binds r(CAG) RNA repeats; 370,000 compounds, 1.3% hits; inhibition, % at 3 µM; AID 651821; r(CAG) RNA repeat, TO-PRO-1 dye displacement fluorescence;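 active = inhibition above the plate cutoff, the mean of all test compounds on that plate plus 3 SD, cut at about 35% in these data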;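 note: 0% = DMSO alone and 100% = 100 µM mitoxantrone as full dye displacement; higher means more dye released from RNA so lower well fluorescence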
STEP block: blocks human striatal-enriched tyrosine phosphatase; P54829; recombinant STEP, OMFP fluorogenic substrate, fluorescence; inhibition, % at 20 µM; 360,000 compounds, 0.25% hits; AID 588621;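 active = inhibition at 20 µM, scaled per plate between control wells, above about 37%, limit read from the data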;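 note: 0% = DMSO with enzyme and substrate and 100% = substrate only without enzyme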
Target sequence (P54829 whole entry, looked up): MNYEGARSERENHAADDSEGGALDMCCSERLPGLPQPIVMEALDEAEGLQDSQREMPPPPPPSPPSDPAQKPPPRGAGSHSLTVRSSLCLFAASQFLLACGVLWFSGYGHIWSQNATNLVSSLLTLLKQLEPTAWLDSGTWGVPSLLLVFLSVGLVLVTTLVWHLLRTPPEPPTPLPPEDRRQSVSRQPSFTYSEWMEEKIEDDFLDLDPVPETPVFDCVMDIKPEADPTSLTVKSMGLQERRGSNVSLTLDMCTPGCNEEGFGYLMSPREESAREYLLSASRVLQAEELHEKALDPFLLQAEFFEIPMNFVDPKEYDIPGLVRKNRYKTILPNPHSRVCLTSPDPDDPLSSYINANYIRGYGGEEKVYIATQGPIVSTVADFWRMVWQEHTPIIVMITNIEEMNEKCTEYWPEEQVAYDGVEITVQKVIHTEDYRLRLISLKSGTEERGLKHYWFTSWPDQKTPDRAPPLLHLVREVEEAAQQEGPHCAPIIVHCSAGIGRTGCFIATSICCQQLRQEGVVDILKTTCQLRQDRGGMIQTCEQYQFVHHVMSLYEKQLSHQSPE
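medium = Bis-Tris buffer pH 6.0, 2.5 mM DTT, 0.005% Tween 20 | test system = STEP (striatal-enriched tyrosine phosphatase) enzyme, cell-free | measure = normalized % inhibition | compound dosing = 20 µM, 1% DMSO | also added = 25 µM OMFP | schedule = reaction 20 min, ambient temperature | measured by = fluorescence read at 480 nm ex / 540 nm em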
Scp1 inh: blocks human Scp-1 phosphatase activity. Q9GZU7. 340,000 compounds, 0.88% hits. Recombinant Scp1, phosphopeptide, malachite green phosphate absorbance. AID 493091. inhibition, % at 20 µM;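 active = inhibition above about 50% at 20 µM, limit read from the data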;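 note: plate controls were DMSO wells with enzyme for no effect and wells lacking enzyme for full effect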
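Test system – truncated SCP-1 phosphatase (76-261aa) · Reagent – Phosphorylated 17-residue peptide substrate · Incubation – 45 min room-temperature reaction, 5 min colour, 30 min stabiliser · Detection – colorimetric phosphate reagent with accelerator and stabiliser, absorbance at 630 nm · Measure – % inhibition at 20 µM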
LMPTP inh: LMPTP (human) inhibition; recombinant LMPTP-A, OMFP fluorogenic substrate, fluorescence intensity; 360,000 compounds, 0.22% hits; AID 651560; inhibition, % at 20 µM; P24666;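 active = compounds that cut the enzyme signal by at least half of the control window in the single-dose screen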;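 note: plate controls were DMSO wells with enzyme plus substrate for no effect and substrate without enzyme for full effect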
Target sequence (P24666 whole entry, looked up): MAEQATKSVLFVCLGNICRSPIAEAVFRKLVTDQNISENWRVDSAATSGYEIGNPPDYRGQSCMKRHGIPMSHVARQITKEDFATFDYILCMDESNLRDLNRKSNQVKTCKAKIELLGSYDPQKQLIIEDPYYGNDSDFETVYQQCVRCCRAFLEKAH
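Buffer or medium: Bis-Tris pH 6.0, DTT, detergent; Assay system: LMPTP-A enzyme; Quantity: 0.625 nM enzyme; Detection: endpoint fluorescence intensity; Times: 50 min dark incubation at room temperature; Controls: substrate-only low control, DMSO enzyme-plus-substrate high control; Doses: single 20 µM dose; Read-out: percent inhibition versus substrate-only and uninhibited controls; Reagent: 400 µM OMFP.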
rCAG bind conf: r(CAG) RNA repeat binding, confirmation; shares compounds with rCAG binder; TO-PRO-1 dye displacement fluorescence; inhibition, % at 3 µM; 4,300 compounds, 70% hits; AID 652065;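 active = inhibition above a per-plate cutoff, the mean inhibition of sample wells plus 3 SD, cut at about 35% in these data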;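 note: loss of TO-PRO-1 fluorescence as compound displaces dye from 1x1 AA loop RNA; 0% = DMSO only wells and 100% = 100 µM mitoxantrone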
DNA CAG counter: counter-screen for rCAG RNA binders: DNA CAG dye complex inhibitors. AID 652068. inhibition, % at 3 µM. shares compounds with rCAG binder. 4,300 compounds, 94% hits. d(CAG) DNA oligo TO-PRO-1 dye displacement, fluorescence;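 active = inhibition above its plate's cutoff, the mean test-well inhibition plus 3 SD, cut at about 4.8% in these data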;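 note: 0% = DNA dye mix with DMSO and 100% = 100 µM mitoxantrone; hits displace the dye from DNA and so lower well fluorescence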
dCAG dye DR: disrupts DNA CAG TO-PRO-1 complex in dose response | shares compounds with rCAG binder | DNA CAG/GTC duplex TO-PRO-1 dye displacement fluorescence | IC50, µM | 250 compounds, 20% hits | AID 686960; in the data active = IC50 below about 10 µM
An asterisk follows results filed as active; . = no result given.

SMILES	NadD block	rCAG binder	STEP block	Scp1 inh	LMPTP inh	rCAG bind conf	DNA CAG counter	others
CC(C)N1C(=O)S/C(=C/c2ccccc2OCc2ccc(C(=O)O)cc2)C1=O	2	55*	2	-2	0	56*	17*
O=C(O)c1ccccc1C(=O)Nc1nccs1	-5	-1	0	-9	-2	.	.
O=S1(=O)C=CCN1Cc1cn(Cc2ccc(F)cc2)nn1	.	1	.	.	.	.	.
Cc1ccc(S(=O)(=O)Nc2nc3ccccc3nc2N2CCN(c3ccccc3F)CC2)cc1	7	54*	1	2	2	68*	28*
Cc1cccc(C(=O)Nc2sc3c(c2C(=O)O)CCCC3)c1	-1	41*	-2	-9	-1	32	9.3*
C(/C=C\c1ccco1)=NN1CCN(Cc2cccc3ccccc23)CC1	.	6	.	.	.	.	.
O=c1cc(-c2ccc(O)c(O)c2)oc2c1ccc1ccccc12	21	57*	4	1	15	61*	28*
Cc1cc(=O)oc2cc(OCc3ccc(C(=O)OCC(=O)NC4CCS(=O)(=O)C4)cc3)ccc12 (centres undefined)	-1	6	6	50	13	.	.
COC(=O)C1CN(CCc2ccccc2)CCS(=O)(=O)N1Cc1ccc(Cl)cc1 (centres undefined)	.	4	.	.	.	.	.
COc1ccc(CN(C)S(=O)(=O)c2nnc(NC(=O)c3cccc(OC)c3)s2)cc1	2	67*	-2	-6	-1	58*	23*
COc1cc(/C=C2/SC(=S)N(Cc3ccccc3)C2=O)ccc1OS(C)(=O)=O	1	4	-3	-10	3	.	.
Cc1ccc(CNC(=O)C2CC(c3ccccc3C(F)(F)F)=NO2)o1 (centres undefined)	3	38*	2	6	-2	5	3
O=C(CCc1ccc(O)cc1)NNC(=S)NCCc1ccccc1	-1	-2	-1	-13	-2	.	.
Cc1cc(Br)cn2c(Cc3ccccc3C(F)(F)F)c(-c3cccc(Br)c3)nc12	20	47*	.	.	1	7	3
CC(C)(C)N/N=C1\CC(c2ccccc2)Oc2ccccc21 (centres undefined)	2	-1	2	-9	3	.	.
CC(C)c1ccc(CC(=O)N2CCC2(C)C(=O)NS(=O)(=O)c2ccc(Cl)s2)cc1 (centres undefined)	-7	40*	1	.	-2	41*	11*
O=C(Nc1c(-c2ccc(F)cc2)nc2ncccn12)c1ccccc1	.	7	.	.	.	.	.
COC(=O)[C@]12CCCCC=C1N(Cc1ccc(OC)cc1)C(=O)[C@@H]2CC(=O)NCCC(C)C	.	-2	.	.	.	.	.
Cc1ccccc1NC(=O)c1ccc2c(c1)C(=O)N(CC(C)C)C2=O	-3	-1	1	-6	-1	.	.
COc1ccccc1CCC[C@H](CCS(=O)(=O)C(C)C)CC1CCCCC1	.	4	.	.	.	.	.
Cc1cc(NS(=O)(=O)c2ccc(NC(=O)/C=C/c3cccc(Cl)c3)cc2)no1	6	61*	-2	-7	1	49*	17*
COc1ccc(C(CCOC(=O)Oc2ccccc2)c2cc(OC)cc(OC)c2)cc1 (centres undefined)	.	3	.	.	.	.	.
COc1cccc(C2C(C(=O)Nc3ccccc3)=C(C)N=c3s/c(=C/c4ccc(OCC(=O)O)cc4)c(=O)n32)c1 (centres undefined)	17	72*	5	-2	2	82*	50*
Cc1ccc(C(=O)Nc2ccccc2C(=O)O)cc1S(=O)(=O)Nc1ccccc1	0	67*	-2	-6	-1	46*	15*
O=C1N(CCCO)CCC12CCC(c1ccccc1)CC2 (centres undefined)	.	-1	.	.	.	.	.
SMILES	NadD block	rCAG binder	STEP block	Scp1 inh	LMPTP inh	rCAG bind conf	DNA CAG counter	others
COc1cc(OC)cc(C(=O)Nc2ccc(S(=O)(=O)Nc3ccccn3)cc2)c1	-3	7	4	-6	0	.	.
O=C(N/N=C\c1ccc(-c2ccccc2[N+](=O)[O-])o1)C1COc2ccccc2O1 (centres undefined)	-1	5	-2	-5	2	.	.
CCC1CCC(C(=O)NNC(=O)c2cc(-c3ccco3)[nH]n2)CC1 (centres undefined)	-2	46*	3	11	0	4	2
COc1cccc(-c2nnc(SCC(=O)OC(C)C)n2-c2ccc(Cl)cc2)c1	.	3	.	.	.	.	.
Cc1oc(-c2ccccc2)cc1C(=O)NC(Cc1c[nH]c2ccccc12)C(=O)O (centres undefined)	1	40*	-2	6	-2	52*	18*
COC(=O)[C@]12C[C@H](CC(=O)N3CCSCC3)C(=O)N(Cc3ccco3)C1=C[C@H](C1CCCC1)O[C@@H]2C	.	1	.	.	.	.	.
CCOc1ccc(C(=O)OCC(=O)NCc2ccco2)cc1OCC	0	6	-16	32	3	.	.
Cc1ccccc1CN1CCCCC(NC(=O)c2ccc(Br)cc2)C1=O (centres undefined)	.	1	.	.	.	.	.
CCc1nnc(NS(=O)(=O)c2ccc(N/C=C\C(=O)c3cccc(OC)c3)cc2)s1	12	49*	15	-7	2	63*	28*
C=CCN(CC#CC(=C)C)Cc1ccccc1	.	-2	.	.	.	.	.
CCOC(=O)[C@]12CCCC=C1N(Cc1ccc(OC)cc1)C(=O)[C@@H]2CC(=O)N1CCC(c2ccccc2)CC1	.	2	.	.	.	.	.
O=C(CN1C(=O)/C(=C/c2ccco2)SC1=S)Nc1ccc(O)c(C(=O)O)c1	6	88*	60*	63*	34	82*	47*
Cc1ccc(NC(=S)NNC(=O)CSc2nc3ccccc3c(=O)n2-c2ccc(Cl)cc2)cc1	.	57*	.	.	.	47*	22*
Cc1sc(NC(=O)C2CCCCC2C(=O)O)c(C(N)=O)c1-c1ccccc1 (centres undefined)	6	15	0	-5	0	.	.
CCc1nnc(NS(=O)(=O)c2ccc(N/C=C/C(=O)c3ccc(C)cc3)cc2)s1	16	50*	4	-5	-1	72*	34*	dCAG dye DR=9.6*
Cc1ccsc1/C=C1\SC(=S)N(CC2CCCO2)C1=O (centres undefined)	-9	36*	0	-7	2	3	2

Compound activity deposited in PubChem by several laboratories.
